Assay results as given in ChEMBL document CHEMBL4261636, “Design of Y2 Receptor Selective and Proteolytically Stable PYY3-36 Analogues” (J Med Chem, 2018).

Columns and labels:
[1] = target: Dipeptidyl peptidase 4 (Sus scrofa, UniProt P22411); test: Drug metabolism in minipig plasma assessed as DDP-4-meditaed GLP1(9 to 37 residues) formation by measuring half life at 1 uM by LC-MS analysis; format: ADME; settings: pig
Outline: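 Heparinized mini-pig plasma diluted 4:1 with 0.1 M PBS pH 7.4, pre-warmed 30 min at 37°C with peptide, then combined (1 uM final) and kept at 37°C. Aliquots taken at 5–300 min were quenched in 3 volumes methanol with internal standard, centrifuged and water-diluted. Analysed by ESI+ QTOF LC-MS against 20–2000 nM plasma calibrators, with %-remaining normalised to the 15 min sample; n = 3.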

[2] = target: Neuropeptide Y receptor type 4 (Mus musculus, UniProt Q61041); test: Displacement of [125I]-PP from mouse Y4R expressed in HEK293 cell membranes after 2 hrs by scintillation proximity assay
[3] = Displacement of [125I]-PYY(1 to 36 residues) from mouse Y1R expressed in HEK293 cell membranes after 2 hrs by scintillation proximity assay
[4] = target: T1, Neuropeptide Y receptor type 5 (Mus musculus, UniProt O70342); test: Displacement of [125I]-PYY(1 to 36 residues) from mouse Y5R expressed in HEK293 cell membranes after 2 hrs by scintillation proximity assay
T1 sequence (O70342 whole entry): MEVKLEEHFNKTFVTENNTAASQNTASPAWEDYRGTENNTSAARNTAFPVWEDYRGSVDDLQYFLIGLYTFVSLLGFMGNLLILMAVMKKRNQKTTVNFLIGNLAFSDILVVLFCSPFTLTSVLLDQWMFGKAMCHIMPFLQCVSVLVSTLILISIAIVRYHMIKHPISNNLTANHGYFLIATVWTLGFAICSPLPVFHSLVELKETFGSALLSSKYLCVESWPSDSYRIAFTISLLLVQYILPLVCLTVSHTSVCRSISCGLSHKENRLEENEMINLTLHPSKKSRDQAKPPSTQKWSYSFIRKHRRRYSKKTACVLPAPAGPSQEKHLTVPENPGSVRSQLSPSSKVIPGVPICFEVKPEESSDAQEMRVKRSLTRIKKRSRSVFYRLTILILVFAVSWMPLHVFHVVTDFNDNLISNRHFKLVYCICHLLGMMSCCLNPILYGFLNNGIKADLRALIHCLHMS

[5] = target: T2, Neuropeptide Y receptor type 2 (Homo sapiens, UniProt P49146); test: Displacement of [125I]-PYY(1 to 36 residues) from human Y2R expressed in CHO cell membranes after 2 hrs by scintillation proximity assay
T2 sequence (P49146 whole entry): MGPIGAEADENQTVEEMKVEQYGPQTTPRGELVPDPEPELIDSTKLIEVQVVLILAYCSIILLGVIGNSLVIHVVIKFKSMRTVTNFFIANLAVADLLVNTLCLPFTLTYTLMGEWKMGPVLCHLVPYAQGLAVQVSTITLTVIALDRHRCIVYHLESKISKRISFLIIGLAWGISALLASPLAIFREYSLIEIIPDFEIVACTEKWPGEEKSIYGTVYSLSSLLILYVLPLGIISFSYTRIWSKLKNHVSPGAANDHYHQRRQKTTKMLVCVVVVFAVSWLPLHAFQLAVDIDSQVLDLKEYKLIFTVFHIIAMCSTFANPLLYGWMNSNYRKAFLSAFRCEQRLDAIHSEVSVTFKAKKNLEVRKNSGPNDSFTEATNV

[6] = target: T3, Neuropeptide Y receptor type 1 (Homo sapiens, UniProt P25929); test: Displacement of [125I]-PYY(1 to 36 residues) from human Y1R expressed in BHK-21 cell membranes after 2 hrs by scintillation proximity assay
T3 sequence (P25929 whole entry): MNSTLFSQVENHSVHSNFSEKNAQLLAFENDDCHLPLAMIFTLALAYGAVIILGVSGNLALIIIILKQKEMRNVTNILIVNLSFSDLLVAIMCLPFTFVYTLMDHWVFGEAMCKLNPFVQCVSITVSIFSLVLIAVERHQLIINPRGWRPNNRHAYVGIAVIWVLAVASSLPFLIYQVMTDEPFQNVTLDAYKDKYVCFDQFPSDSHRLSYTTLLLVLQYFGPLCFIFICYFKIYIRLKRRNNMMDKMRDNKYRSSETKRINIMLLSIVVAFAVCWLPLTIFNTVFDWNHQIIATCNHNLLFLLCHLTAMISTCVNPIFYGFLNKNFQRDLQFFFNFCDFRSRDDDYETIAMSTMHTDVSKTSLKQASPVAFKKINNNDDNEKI

[7] = target: T2, Neuropeptide Y receptor type 2; test: Activation of human Y2R expressed in HEK293 cells assessed as inhibition of isoproterenol-induced increase in intracellular cAMP levels by calcium 5 dye-based FLIPR assay; format: functional, cell-based
[8] = target: T3, Neuropeptide Y receptor type 1; test: Activation of human Y1R expressed in HEK293 cells assessed as inhibition of isoproterenol-induced increase in intracellular cAMP levels by calcium 5 dye-based FLIPR assay; format: functional, cell-based
[9] = Displacement of [125I]-PYY(1 to 36 residues) from mouse Y2R expressed in HEK293 cell membranes after 2 hrs by scintillation proximity assay

Sequence of Dipeptidyl peptidase 4 (P22411 whole entry, the tested form may be a part): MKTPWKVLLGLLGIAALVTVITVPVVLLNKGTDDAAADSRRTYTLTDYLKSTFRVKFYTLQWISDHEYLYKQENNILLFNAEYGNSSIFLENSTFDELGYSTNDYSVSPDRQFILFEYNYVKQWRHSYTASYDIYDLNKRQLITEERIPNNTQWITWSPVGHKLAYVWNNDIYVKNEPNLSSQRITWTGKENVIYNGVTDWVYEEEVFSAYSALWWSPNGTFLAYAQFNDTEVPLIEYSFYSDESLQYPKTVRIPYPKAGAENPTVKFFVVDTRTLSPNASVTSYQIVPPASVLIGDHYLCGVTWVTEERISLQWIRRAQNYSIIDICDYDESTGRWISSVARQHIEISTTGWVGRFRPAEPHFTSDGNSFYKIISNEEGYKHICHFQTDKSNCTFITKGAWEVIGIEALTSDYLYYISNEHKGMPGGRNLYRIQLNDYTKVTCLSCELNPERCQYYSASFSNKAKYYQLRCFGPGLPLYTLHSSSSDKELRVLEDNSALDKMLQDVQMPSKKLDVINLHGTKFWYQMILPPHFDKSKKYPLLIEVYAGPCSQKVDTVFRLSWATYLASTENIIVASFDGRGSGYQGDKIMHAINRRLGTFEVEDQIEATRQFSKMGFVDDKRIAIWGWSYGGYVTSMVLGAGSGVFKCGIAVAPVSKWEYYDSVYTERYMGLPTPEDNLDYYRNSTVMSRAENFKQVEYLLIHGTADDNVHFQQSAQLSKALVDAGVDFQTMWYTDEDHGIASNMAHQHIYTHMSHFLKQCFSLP
Sequence of Neuropeptide Y receptor type 4 (Q61041 whole entry, the tested form may be a part): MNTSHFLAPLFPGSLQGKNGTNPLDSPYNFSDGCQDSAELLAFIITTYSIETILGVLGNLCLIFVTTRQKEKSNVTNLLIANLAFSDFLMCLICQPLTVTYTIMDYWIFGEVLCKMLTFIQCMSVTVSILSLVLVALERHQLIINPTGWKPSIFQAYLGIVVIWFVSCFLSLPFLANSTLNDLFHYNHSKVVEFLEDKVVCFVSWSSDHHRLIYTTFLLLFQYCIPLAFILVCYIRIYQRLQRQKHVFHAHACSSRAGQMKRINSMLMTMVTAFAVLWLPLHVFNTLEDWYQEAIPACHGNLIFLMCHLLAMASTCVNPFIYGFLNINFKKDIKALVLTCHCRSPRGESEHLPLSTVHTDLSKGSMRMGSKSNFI

Row | Structure (SMILES) | t1/2 [1] | EC50 [2] | IC50 [3] | pIC50 [3] | EC50 [4] | Ki [5] | Ki [6] | EC50 ([7]; read-out: EC50) | EC50 ([7]; read-out: pEC50 (converted)) | EC50 ([8]; read-out: EC50) | EC50 ([8]; read-out: pEC50 (converted)) | IC50 [9] | pIC50 [9]
1 | CC[C@H](C)[C@H](NC(=O)[C@H](Cc1ccccc1)NC(=O)[C@H](CCC(=O)O)NC(=O)[C@H](CCCCN)NC(=O)[C@H](C)NC(=O)[C@H](C)NC(=O)[C@H](CCC(N)=O)NC(=O)CNC(=O)[C@H](CCC(=O)O)NC(=O)[C@H](CC(C)C)NC(=O)[C@H](Cc1ccc(O)cc1)NC(=O)[C@H](CO)NC(=O)[C@H](CO)NC(=O)[C@@H](NC(=O)[C@H](CC(=O)O)NC(=O)[C@H](CO)NC(=O)[C@@H](NC(=O)[C@H](Cc1ccccc1)NC(=O)[C@@H](NC(=O)CNC(=O)[C@H](CCC(=O)O)NC(=O)[C@H](C)NC(=O)[C@@H](N)Cc1c[nH]cn1)[C@@H](C)O)[C@@H](C)O)C(C)C)C(=O)N[C@@H](C)C(=O)N[C@@H](Cc1c[nH]c2ccccc12)C(=O)N[C@@H](CC(C)C)C(=O)N[C@H](C(=O)N[C@@H](CCCCN)C(=O)NCC(=O)N[C@@H](CCCN=C(N)N)C(=O)NCC(=O)O)C(C)C | 46 min | – | – | – | – | – | – | – | – | – | – | – | –
2 | CC[C@H](C)[C@H](NC(=O)[C@H](Cc1ccc(O)cc1)NC(=O)[C@H](CCCNC(=N)N)NC(=O)[C@H](CCCNC(=N)N)NC(=O)[C@H](CC(C)C)NC(=O)[C@H](CC(=O)O)NC(=O)[C@H](C)NC(=O)[C@H](C)NC(=O)[C@H](Cc1ccc(O)cc1)NC(=O)[C@H](CCC(N)=O)NC(=O)[C@H](C)NC(=O)[C@H](CCSC)NC(=O)[C@H](CCC(N)=O)NC(=O)[C@H](CCC(=O)O)NC(=O)[C@@H]1CCCN1C(=O)[C@@H](NC(=O)[C@H](C)NC(=O)[C@H](CC(N)=O)NC(=O)[C@H](CC(=O)O)NC(=O)CNC(=O)[C@@H]1CCCN1C(=O)[C@H](Cc1ccc(O)cc1)NC(=O)[C@@H](NC(=O)[C@@H]1CCCN1C(=O)[C@H](CCC(=O)O)NC(=O)[C@H](CC(C)C)NC(=O)[C@@H]1CCCN1C(=O)[C@H](C)N)C(C)C)[C@@H](C)O)C(=O)N[C@@H](CC(N)=O)C(=O)N[C@@H](CCSC)C(=O)N[C@@H](CC(C)C)C(=O)N[C@H](C(=O)N[C@@H](CCCNC(=N)N)C(=O)N1CCC[C@H]1C(=O)N[C@@H](CCCNC(=N)N)C(=O)N[C@@H](Cc1ccc(O)cc1)C(=O)O)[C@@H](C)O | – | 0.1 nM | 10 nM | 8 | 2.5 nM | 5000 nM | 50 nM | > 30 nM | > 31.6 nM | > 30 nM | > 31.6 nM | > 1000 nM | < 6
